Reference: ChEMBL document CHEMBL1124943, “Alkylation of DNA by C-10 of 2,7-diaminomitosene” (1990)

Experiments:
Type in all cases: functional
Nucleic Acid [1] = assay: Ability to […] breaks induced by ionozing radiation on exposure for 1 hr at a concentration of 100 ug/mL
Outline: (§1)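 Murine L-1210 cells were prelabelled with [2-14C]thymidine (2.0 μCi) for 4 doublings (48 h), then chased 24 h in unlabelled medium. They were exposed 1 h at 37 °C, washed twice at 4 °C, and 10^6 cells were lysed on PVC filters (SDS/glycine/EDTA, pH 10.0). Lysates were digested 1 h with proteinase K (0.5 mg/mL), then alkaline-eluted (pH 12.1) for 15 h. First-order elution rates were converted to rad equivalents against ionizing-radiation standards. Values are the mean of three determinations, or duplicates where marked.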

Nucleic Acid [2] = assay: Ability to […] breaks induced by ionozing radiation on exposure for 1 hr at a concentration of 10 ug/mL; outline: as §1
L1210 [3] = assay: Survival of L-1210 leukemia cells upon exposure to the compound for 1 hr at a concentration of 100ug/mL, measured in colony forming units.; details: Mus musculus, L1210, 1 h; read-out: Survival
L1210 [4] = assay: Survival of L-1210 leukemia cells upon exposure to the compound for 1 hr at a concentration of 10ug/mL, measured in colony forming units.; details: Mus musculus, L1210, 1 h; read-out: Survival
L1210 [5] = assay: Survival of L-1210 leukemia cells upon exposure to the compound for 1 hr at a concentration of 50ug/mL, measured in colony forming units.; details: Mus musculus, L1210, 1 h; read-out: Survival
Nucleic Acid [6] = assay: Ability to […] breaks induced by ionozing radiation on exposure for 1 hr at a concentration of 50 ug/mL; outline: as §1
L1210 [7] = assay: Survival of L-1210 leukemia cells upon exposure to the compound for 1 hr at a concentration of 1ug/mL, measured in colony forming units.; details: Mus musculus, L1210, 1 h; read-out: Survival
L1210 [8] = assay: Survival of L-1210 leukemia cells upon exposure to the compound for 1 hr at a concentration of 500ug/mL, measured in colony forming units.; details: Mus musculus, L1210, 1 h; read-out: Survival
Nucleic Acid [9] = assay: Ability to […] breaks induced by ionozing radiation on exposure for 1 hr at a concentration of 500 ug/mL; outline: as §1
Nucleic Acid [10] = assay: Ability to […] breaks induced by ionozing radiation on exposure for 1 hr at a concentration of 250 ug/mL; outline: as §1
L1210 [11] = assay: Survival of L-1210 leukemia cells upon exposure to the compound for 1 hr at a concentration of 250ug/mL, measured in colony forming units.; details: Mus musculus, L1210, 1 h; read-out: Survival
[12] = tested as the 18O-labelled form

Row | Structure (SMILES) | DNA single strand breaks (Nucleic Acid [1]) [rad equiv] | DNA single strand breaks (Nucleic Acid [2]) [rad equiv] | viability at 100 µg/mL (L1210 [3]) [%] | viability at 10 µg/mL (L1210 [4]) [%] | viability at 50 µg/mL (L1210 [5]) [%] | DNA single strand breaks (Nucleic Acid [6]) [rad equiv] | viability at 1 µg/mL (L1210 [7]) [%] | viability at 500 µg/mL (L1210 [8]) [%] | DNA single strand breaks (Nucleic Acid [1]; [12]) [rad equiv] | DNA single strand breaks (Nucleic Acid [2]; [12]) [rad equiv] | DNA single strand breaks (Nucleic Acid [9]; [12]) [rad equiv] | DNA single strand breaks (Nucleic Acid [6]; [12]) [rad equiv] | DNA single strand breaks (Nucleic Acid [10]) [rad equiv] | DNA single strand breaks (Nucleic Acid [9]) [rad equiv] | viability at 250 µg/mL (L1210 [11]) [%]
1 | COS(C)(=O)=O [METHANESULFONIC ACID METHYL ESTER] | 2150 | 583 | 0.2 | 100 | 32 | 935 |  |  |  |  |  |  |  |  | 
2 | CC1=C(N)C(=O)c2c(COC(N)=O)c3n(c2C1=O)CC(N)C3[18OH] (stereo not given) |  |  | 0 | 81 | 2 |  | 100 | 0 |  |  |  |  |  |  | 
3 | CC1=C(N)C(=O)c2c(COC(N)=O)c3n(c2C1=O)CC(N)C3O (stereo not given) |  |  |  |  |  |  |  |  | 50 | 0 | 395 | 0 |  |  | 
4 | CC1=C(N)C(=O)c2c(COC(N)=O)c3n(c2C1=O)CC(N)C3 (stereo not given) | 320 | 0 | 8 | 100 | 43 | 110 |  | 0 |  |  |  |  | 470 | 535 | 0.9
